Measurements reported in ChEMBL document CHEMBL3868642, “Discovery of novel curcumin derivatives targeting xanthine oxidase and urate transporter 1 as anti-hyperuricemic agents” (Bioorg Med Chem, 2017).
The source made the active and inactive calls. The rule behind the calls is not given here.

What was measured:
Mus musculus [1] = test: Antihyperuricemic activity in fasted Kun Ming mouse assessed as inhibition of potassium oxonate-induced uric acid level in serum at 10 mg/kg qd administered 1 hr post potassium oxonate-challenge for 7 days via oral gavage measured 1 hr post last dose by phosphotungstic acid method relative to vehicle-treated control; assay type: functional
Mus musculus [2] = test: Uricosuric activity in potassium oxonate-induced Kun Ming mouse model of hyperuricemia assessed as increase in uric acid excretion in urine at 10 mg/kg qd administered 1 hr post potassium oxonate-challenge for 7 days via oral gavage measured up to 24 hrs post last dose by phosphotungstic acid method relative to vehicle-treated control; assay type: functional
[3] = target: T1, Solute carrier family 22 member 12 (Homo sapiens, UniProt Q96S37); test: Inhibition of URAT1 (unknown origin) expressed in HEK293 cells assessed as inhibition of [14C]-uric acid uptake at 100 uM preincubated for 30 mins followed by [14C]-uric acid addition by liquid scintillation counting analysis relative to control; assay type: cell-based
T1 sequence (Q96S37 whole entry): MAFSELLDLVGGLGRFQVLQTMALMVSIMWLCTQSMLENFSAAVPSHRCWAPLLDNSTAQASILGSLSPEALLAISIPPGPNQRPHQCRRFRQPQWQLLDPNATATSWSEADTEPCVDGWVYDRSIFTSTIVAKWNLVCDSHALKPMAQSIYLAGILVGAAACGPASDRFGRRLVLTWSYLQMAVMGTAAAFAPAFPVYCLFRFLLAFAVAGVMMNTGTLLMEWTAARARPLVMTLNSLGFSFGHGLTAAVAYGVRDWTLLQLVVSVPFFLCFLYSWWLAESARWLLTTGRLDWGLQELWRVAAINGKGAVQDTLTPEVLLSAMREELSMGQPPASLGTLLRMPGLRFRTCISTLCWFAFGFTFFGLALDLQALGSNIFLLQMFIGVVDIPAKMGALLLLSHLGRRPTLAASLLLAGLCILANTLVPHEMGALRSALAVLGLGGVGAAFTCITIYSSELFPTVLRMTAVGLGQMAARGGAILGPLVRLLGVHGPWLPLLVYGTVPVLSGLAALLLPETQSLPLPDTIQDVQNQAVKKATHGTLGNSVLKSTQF

[4] = target: Xanthine dehydrogenase/oxidase (Homo sapiens, UniProt P47989); test: Inhibition of xanthine oxidase (unknown origin) assessed as reduction in uric acid formation preincubated for 5 mins followed by addition of xanthine substrate measured every minute up to 8 mins
Chain of Xanthine dehydrogenase/oxidase (P47989 whole entry): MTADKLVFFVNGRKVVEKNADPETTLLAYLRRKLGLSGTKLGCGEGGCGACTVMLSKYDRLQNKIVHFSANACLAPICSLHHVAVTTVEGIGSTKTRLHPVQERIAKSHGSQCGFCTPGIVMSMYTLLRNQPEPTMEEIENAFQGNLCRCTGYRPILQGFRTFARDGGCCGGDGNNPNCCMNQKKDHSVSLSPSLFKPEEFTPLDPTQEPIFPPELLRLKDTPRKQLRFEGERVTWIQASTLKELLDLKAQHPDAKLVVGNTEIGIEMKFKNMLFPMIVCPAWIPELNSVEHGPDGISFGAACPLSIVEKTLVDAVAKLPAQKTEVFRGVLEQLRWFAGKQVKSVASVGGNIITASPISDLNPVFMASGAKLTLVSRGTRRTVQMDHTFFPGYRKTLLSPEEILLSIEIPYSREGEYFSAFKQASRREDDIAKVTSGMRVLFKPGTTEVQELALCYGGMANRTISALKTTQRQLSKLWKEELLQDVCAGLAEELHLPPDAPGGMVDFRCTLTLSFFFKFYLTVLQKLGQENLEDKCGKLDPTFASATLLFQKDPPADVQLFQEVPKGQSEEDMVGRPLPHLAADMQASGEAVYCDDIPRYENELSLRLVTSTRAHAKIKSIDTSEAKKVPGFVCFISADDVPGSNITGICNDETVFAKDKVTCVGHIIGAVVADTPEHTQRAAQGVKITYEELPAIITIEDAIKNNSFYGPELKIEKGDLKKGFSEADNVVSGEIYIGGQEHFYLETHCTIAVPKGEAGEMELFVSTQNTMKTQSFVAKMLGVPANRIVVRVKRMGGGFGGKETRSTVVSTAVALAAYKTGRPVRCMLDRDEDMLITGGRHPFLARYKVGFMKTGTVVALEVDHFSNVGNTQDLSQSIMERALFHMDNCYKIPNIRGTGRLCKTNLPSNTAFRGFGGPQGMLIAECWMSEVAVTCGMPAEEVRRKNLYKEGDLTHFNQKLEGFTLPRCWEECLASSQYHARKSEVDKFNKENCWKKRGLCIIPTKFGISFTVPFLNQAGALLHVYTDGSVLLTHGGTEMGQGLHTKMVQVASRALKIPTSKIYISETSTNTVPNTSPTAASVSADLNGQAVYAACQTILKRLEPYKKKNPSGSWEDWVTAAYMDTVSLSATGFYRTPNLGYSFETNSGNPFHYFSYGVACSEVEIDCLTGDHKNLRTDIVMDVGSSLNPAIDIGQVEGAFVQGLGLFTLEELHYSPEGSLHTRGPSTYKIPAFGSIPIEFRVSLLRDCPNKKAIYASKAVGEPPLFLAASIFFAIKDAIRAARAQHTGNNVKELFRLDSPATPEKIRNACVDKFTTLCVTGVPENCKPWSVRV

Mus musculus [5] = test: Antihyperuricemic activity in potassium oxonate-induced Kun Ming mouse model of hyperuricemia assessed as reduction in uric acid level in serum at 10 mg/kg, po qd administered via oral gavage 1 hr post potassium oxonate-challenge for 7 consecutive days by phosphotungstic acid method; assay type: functional, organism-based
How it was run: (§1)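 Male Kun-Ming mice, 18–22 g, acclimatised one week, food withdrawn 1 h before dosing. Once-daily oral gavage of oxonate 250 mg/kg or 0.5% CMC-Na at 8:00, then test agent in 0.5% CMC-Na at 9:00, for seven days. 24 h urine collected from day six in metabolic cages. Serum taken 1 h after final dose, liver tissue removed. Uric acid measured by phosphotungstic acid method. n = 8.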

Mus musculus [6] = test: Antihyperuricemic activity in potassium oxonate-induced Kun Ming mouse model of hyperuricemia assessed as uricosuric activity by measuring increase in urinary uric acid excretion at 10 mg/kg, po qd administered via oral gavage 1 hr post potassium oxonate-challenge for 7 consecutive days measured up to 24 hrs post last dose by phosphotungstic acid method; assay type: functional, organism-based; how it was run: as §1
Mus musculus [7] = test: In vivo inhibition of potassium oxonate-induced hepatic XOD activity in Kun Ming mouse model of hyperuricemia at 10 mg/ kg, po qd administered 1 hr post potassium oxonate-challenge for 7 consecutive days via oral gavage relative to control; assay type: functional
Mus musculus [8] = test: Antihyperuricemic activity in potassium oxonate-induced Kun Ming mouse model of hyperuricemia assessed as oxonate-induced hepatic XOD activity at 10 mg/ kg, po qd administered 1 hr post potassium oxonate-challenge for 7 consecutive days via oral gavage relative to oxonate-treated control; assay type: functional
Mus musculus [9] = test: Antihyperuricemic activity in potassium oxonate-induced Kun Ming mouse model of hyperuricemia assessed as reduction in hepatic uric acid level at 10 mg/kg, po qd administered via oral gavage 1 hr post potassium oxonate-challenge for 7 consecutive days by phosphotungstic acid method; assay type: functional, organism-based; how it was run: as §1
[10] = Decrease in potassium oxonate-induced renal URAT1 expression in Kun Ming mouse model of hyperuricemia at 10 mg/ kg, po qd administered 1 hr post potassium oxonate-challenge for 7 consecutive days via oral gavage by Western blot method relative to oxonate-treated control; assay type: functional, organism-based

| Structure (SMILES) | inhibition in vivo at 10 mg/kg (Mus musculus [1]) | Activity (Mus musculus [2]) | inhibition at 100 µM [3] | IC50 [4] | Activity (Mus musculus [5]) | Activity (Mus musculus [6]) | inhibition (Mus musculus [7]) | Activity (Mus musculus [8]) | Activity (Mus musculus [9]) | Activity [10] |
| --- | --- | --- | --- | --- | --- | --- | --- | --- | --- | --- |
| COc1cc(/C=C2\CCC/C(=C\c3cccc(Br)c3)C2=O)cc(OC)c1 | 47.3% | 44.71% | 20.7% | 18.9 nM | – | – | – | – | – | – |
| COc1cc(/C=C2\CCC/C(=C\c3ccc(N(C)C)cc3)C2=O)cc(OC)c1 | 20.1% | 10.74% | – | – | – | – | – | – | – | – |
| COc1cc(/C=C2\CCC/C(=C\c3cc(C(C)(C)C)c(O)c(C(C)(C)C)c3)C2=O)cc(OC)c1 | 7.74% | 19.35% | – | – | – | – | – | – | – | – |
| Oc1ncnc2[nH]ncc12 [ALLOPURINOL] | 118 to 148% | 88.6% | – | – | Active | Active | Active | 43.4% | Active | – |
| CCc1oc2ccccc2c1C(=O)c1cc(Br)c(O)c(Br)c1 [BENZBROMARONE] | 99.7% | 37.58% | 42.5% | – | Active | Active | – | 11.3% | Active | Active |
